We go through one compound from publication PMC8159431 (Chemical Science, 2020).

Like-named read-outs stand apart in the source and are kept apart here.

What all share (format): binding
For test [1], the target named is tau (0N4R) aggregates, sucrose gradient fractions (Homo sapiens, UniProt P10636). The procedure, abridged:
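Tau aggregates were separated by sucrose gradient ultracentrifugation into 10–50% fractions, and the 20% fraction was characterised by TEM. Each fraction was titrated with the test compound and fluorescence intensity was read. Kd was obtained by curve fitting (n = 3–6). Ratios compare Kd with the 50% sucrose tau Kd, and tau Kd with the Kd for Aβ40 aggregates at 200 min.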

Test [2] deals with tau aggregates (Tau-441 human) (Homo sapiens, UniProt P10636). Put plainly: Fluorimeter assay with aliquots of the tau aggregation. Particulars: tau aggregates at different time points.
For another test, the target named is Aβ40 aggregates (Homo sapiens, UniProt P05067). The procedure, abridged:
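Aβ40 aggregates were taken at 90 min, 200 min and 24 h from a compound-free aggregation run and ultracentrifuged. They were titrated with a range of probe concentrations, and fluorescence intensity was read. Kd was obtained by curve fitting (n = 3). Binding ratio is Kd relative to the Kd of the 50% sucrose tau fraction.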

Chain of tau (0N4R) aggregates, sucrose gradient fractions (P10636 1-383 isoform P10636-6): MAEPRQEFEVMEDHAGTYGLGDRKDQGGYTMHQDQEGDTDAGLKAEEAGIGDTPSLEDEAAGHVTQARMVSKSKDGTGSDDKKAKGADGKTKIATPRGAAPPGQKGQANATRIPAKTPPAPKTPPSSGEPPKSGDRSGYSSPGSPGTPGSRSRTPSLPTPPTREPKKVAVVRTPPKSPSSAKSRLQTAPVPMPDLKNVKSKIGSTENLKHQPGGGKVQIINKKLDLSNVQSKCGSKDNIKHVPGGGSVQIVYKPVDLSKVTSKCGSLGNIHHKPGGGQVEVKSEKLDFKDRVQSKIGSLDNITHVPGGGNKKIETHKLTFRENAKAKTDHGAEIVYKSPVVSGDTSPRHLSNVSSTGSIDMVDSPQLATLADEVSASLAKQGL
Chain of Aβ40 aggregates (P05067 672-711 limits assumed): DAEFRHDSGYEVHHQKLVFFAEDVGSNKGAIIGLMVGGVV
Chain of tau aggregates (Tau-441 human) (P10636 1-441 isoform P10636-8): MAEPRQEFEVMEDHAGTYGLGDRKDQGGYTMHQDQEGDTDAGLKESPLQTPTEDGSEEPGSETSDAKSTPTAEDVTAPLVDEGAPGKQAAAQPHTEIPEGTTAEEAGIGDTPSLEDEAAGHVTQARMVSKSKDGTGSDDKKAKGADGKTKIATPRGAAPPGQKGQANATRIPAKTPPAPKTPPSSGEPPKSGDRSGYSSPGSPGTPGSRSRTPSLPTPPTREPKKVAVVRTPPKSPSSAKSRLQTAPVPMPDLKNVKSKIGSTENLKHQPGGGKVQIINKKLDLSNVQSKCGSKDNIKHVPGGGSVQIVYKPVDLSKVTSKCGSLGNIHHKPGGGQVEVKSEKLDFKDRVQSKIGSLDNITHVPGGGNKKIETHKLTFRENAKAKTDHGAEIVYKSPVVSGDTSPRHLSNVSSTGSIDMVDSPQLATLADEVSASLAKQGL

On to `O=C(O)Cc1cc(-c2ccc(C(=O)O)s2)sc1-c1ccc(-c2sc(-c3ccc(C(=O)O)s3)cc2CC(=O)O)s1` [pFTAA, 3''',4'-bis(carboxymethyl)-[2,2':5',2'':5'',2''':5''',2''''-quinquethiophene]-5,5''''-dicarboxylic acid], for which the “binding ratio (Kd compared with the 50% sucrose tau Kd)” value is listed as 148 in test [1] (10% sucrose tau); 14 in test [1] (20% sucrose tau); 26 in test [1] (30% sucrose tau); 6 in test [1] (40% sucrose tau); 1 in test [1] (50% sucrose tau); 5 at Aβ40 aggregates (200 minute Aβ). Further, on Aβ40 aggregates (24 hour Aβ), the “binding ratio (Kd compared with the 50% sucrose tau Kd)” value is reported as 3. In addition, the Kd – broadly, a measure of binding affinity in units of concentration – in test [1] (10% sucrose tau fraction) was 29.6 ± 2.1 µM; in test [1] (20% sucrose tau fraction), 2.75 ± 0.57 µM; in test [1] (40% sucrose tau fraction), 1.29 ± 0.2 µM; in test [1] (50% sucrose tau fraction), 0.2 ± 0.01 µM; at Aβ40 aggregates (Aβ40 aggregates at 90 min), “no binding affinity”; on Aβ40 aggregates (Kd, Aβ40 aggregates at 200 min) it was 0.93 ± 0.3 µM. On Aβ40 aggregates (Kd, Aβ40 aggregates at 24 h), this compound registered a Kd of 0.65 ± 0.19 µM. The “emission spectrum shift over the tau aggregation” value in test [2] is listed as “No emission spectrum shifts”.
